Reference: ChEMBL document CHEMBL1125110, “Synthesis and pharmacological studies of N-[4-[2-hydroxy-3-[[2-[4-(1H-imidazol-1-yl)phenoxy]ethyl]amino]propoxy]phenyl]methanesulfonamide, a novel antiarrhythmic agent with class II and class III activities” (J Med Chem, 1990)

Key:
Canis familiaris [1] = assay: In vivo PES efficacy in conscious dogs (iv); format: functional; settings: Canis lupus familiaris, read-out: MED
Method in brief: (§1)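 Mongrel dogs with surgically produced occlusion/reperfusion infarction, studied conscious 3–8 days later. Two control arrhythmias induced by programmed electrical stimulation before iv drug; SVT ended by burst pacing, VF by DC countershock. Counted effective if noninducible after drug.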

Canis familiaris [2] = assay: In vivo heart rate in anesthetized dog at 30 mg/kg; format: functional, Canis lupus familiaris
Method in brief: (§2)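 Pentobarbital-anesthetized mongrel dogs, 30 min stabilization. Cumulative iv doses of 3, 10 and 30 mg/kg, each over 5 min, monitored every 5 min for 15 min. Percent change ± SEM from control at 15 min after the 30 mg/kg dose; n = 4.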

[3] = Bioavailability after oral administration of 3 mg/kg to dogs; format: ADME, organism-based, Canis lupus familiaris; settings: dog, in vivo
Canis familiaris [4] = assay: In vivo coronary flow in anesthetized dog at 30 mg/kg; format: functional, Canis lupus familiaris; method in brief: as §2
Canis familiaris [5] = assay: In vivo mean arterial pressure in anesthetized dog at 30 mg/kg; format: functional, Canis lupus familiaris, Artery; method in brief: as §2
Canis familiaris [6] = assay: In vivo PES efficacy in 8 conscious dogs (PES programmed electrical stimulation protocol); format: functional, Canis lupus familiaris; method in brief: as §1
Canis familiaris [7] = assay: In vivo cardiac output in anesthetized dog at 30 mg/kg; format: functional, Canis lupus familiaris; method in brief: as §2
[8] = Compound was evaluated for lethal dose in rats after intravenous administration; Range is 200-300 mg/kg; format: toxicity, organism-based; settings: rat, in vivo
Canis familiaris [9] = assay: In vivo isoproterenol response in conscious dogs at 10.0 mg/kg; format: functional, Canis lupus familiaris
Method in brief: (§3)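 Conscious mongrel dogs (n = 4) with lead II ECG. Isoproterenol given iv (0.04, 0.08, 0.16 µg/kg) before and after cumulative compound doses of 0.3–10.0 mg/kg. Percent change from the control heart-rate response to 0.08 µg/kg isoproterenol, ± SEM.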

Canis familiaris [10] = assay: In vivo isoproterenol response in conscious dogs at 1.0 mg/kg; format: functional, Canis lupus familiaris; method in brief: as §3
Canis familiaris [11] = assay: In vivo isoproterenol response in conscious dogs at 0.3 mg/kg; format: functional, Canis lupus familiaris; method in brief: as §3
Canis familiaris [12] = organism: Canis familiaris; assay: In vitro electrophysiological activity in isolated canine cardiac Purkinje fibers using standard microelectrode technique; format: functional, Canis lupus familiaris, Purkinje fiber
Method in brief: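 Canine cardiac Purkinje fibers studied with standard intracellular microelectrodes. C20APD95 is the concentration raising action potential duration at 95% repolarization by 20% over control. Reported as the log mean of n experiments with the range.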

Canis familiaris [13] = assay: In vivo left ventricular contractility change in anesthetized dog at 30 mg/kg; format: functional, Canis lupus familiaris, Heart left ventricle; method in brief: as §2
Canis familiaris [14] = assay: In vivo isoproterenol response in conscious dogs at 3.0 mg/kg; format: functional, Canis lupus familiaris; method in brief: as §3
Canis familiaris [15] = assay: In vivo total peripheral resistance in anesthetized dog at 30 mg/kg; format: functional, Canis lupus familiaris; method in brief: as §2
[16] = target: Beta-2 adrenergic receptor (Canis lupus familiaris, UniProt P54833); assay: In vitro Beta-2 adrenergic receptor affinity in partially purified membrane fractions from canine lung tissue using […]dihydroalprenolol (4.5 nM); format: cell membranes
Canis familiaris [17] = assay: In vivo efficacy against halothane/epinephrine induced arrhythmias in 8 anesthetized dogs at 1 mg/kg; format: functional, Canis lupus familiaris
Method in brief: (§4)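 Mongrel dogs under thiopental, ventilated with 1.5 vol% halothane in O2. After 15–30 min stabilization, drug given iv over 10 min. After 20 min equilibration, epinephrine infused at 1.5 µg/kg/min for 15 min. Effective if SVT/VF could not be induced.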

Canis familiaris [18] = assay: In vivo efficacy against halothane/epinephrine induced arrhythmias in 2 anesthetized dogs at 0.3 mg/kg; format: functional, Canis lupus familiaris; method in brief: as §4
Mustela putorius furo [19] = organism: Mustela putorius furo; assay: In vitro contractile function in isolated ferret papillary muscle at 10 uM; format: functional, Muscle tissue
Method in brief: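 Isolated ferret papillary muscle; drug at 10 μM. Read-out is percent change in force of contraction from the control value. Value is the average of n experiments, with the range given.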

[20] = Compound was evaluated for half life; format: ADME
Mustela putorius furo [21] = organism: Mustela putorius furo; assay: In vitro contractile function in isolated ferret papillary muscle at 10 uM.; format: functional, Muscle tissue
Method in brief: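 Isolated ferret papillary muscle exposed to drug at 10 μM. Read-out is percent change in contractile force from the control value. Reported as the average of n experiments with the range.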

Canis familiaris [22] = assay: In vivo efficacy against halothane/epinephrine induced arrhythmias in 4 anesthetized dogs at 0.3 mg/kg; format: functional, Canis lupus familiaris; method in brief: as §4
[23] = target: Phosphodiesterase; PDE3 & PDE4 (Homo sapiens) (UniProt P27815+Q14432+Q08499+Q07343+Q13370+Q08493); assay: Inhibition of canine cardiac particulate cAMP phosphodiesterase; format: protein assay; settings: Canis lupus familiaris; target entry is the homologue from another species; concentration not given here
Method in brief: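 Particulate cAMP phosphodiesterase fraction from dog heart; inhibition measured at 100 μM.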

Canis familiaris [24] = assay: In vivo efficacy against halothane/epinephrine induced arrhythmias in 4 anesthetized dogs at 1 mg/kg; format: functional, Canis lupus familiaris; method in brief: as §4
Canis familiaris [25] = assay: In vivo efficacy against halothane/epinephrine induced arrhythmias in 6 anesthetized dogs at 3 mg/kg; format: functional, Canis lupus familiaris; method in brief: as §4
Canis familiaris [26] = assay: In vivo PES efficacy in 9 conscious dogs (PES programmed electrical stimulation protocol); format: functional, Canis lupus familiaris; method in brief: as §1
Canis familiaris [27] = assay: In vivo efficacy against halothane/epinephrine induced arrhythmias in 4 anesthetized dogs at 3 mg/kg; format: functional, Canis lupus familiaris; method in brief: as §4

Chain of Beta-2 adrenergic receptor (P54833 whole entry): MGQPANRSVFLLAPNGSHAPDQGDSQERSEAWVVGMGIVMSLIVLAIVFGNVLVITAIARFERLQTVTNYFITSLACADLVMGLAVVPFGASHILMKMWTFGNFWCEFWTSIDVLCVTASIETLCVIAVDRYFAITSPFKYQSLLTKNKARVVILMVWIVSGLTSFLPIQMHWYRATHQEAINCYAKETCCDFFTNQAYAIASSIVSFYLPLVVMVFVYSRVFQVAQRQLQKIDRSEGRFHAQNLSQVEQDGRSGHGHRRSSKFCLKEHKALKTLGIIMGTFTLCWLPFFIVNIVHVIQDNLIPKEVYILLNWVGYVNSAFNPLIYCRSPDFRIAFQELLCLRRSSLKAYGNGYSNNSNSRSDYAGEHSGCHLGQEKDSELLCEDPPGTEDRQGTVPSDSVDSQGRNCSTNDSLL

SMILES: CS(=O)(=O)Nc1ccc(OCC(O)CNCCOc2ccc(-n3ccnc3)cc2)cc1.Cl (stereo not given)
- minimal effective dose (Canis familiaris [1]): ~1 mg/kg
- HR (Canis familiaris [2]): -49%
- bioavailability [3]: 60%
- Coronary flow (Canis familiaris [4]): -29%
- MAP (Canis familiaris [5]): -25%
- No. effective (Canis familiaris [6]): 8
- CO (Canis familiaris [7]): -28%
- LD50 [8]: 200 mg/kg
- Response (Canis familiaris [9]): -78%
- Response (Canis familiaris [10]): -0.75%
- Response (Canis familiaris [11]): 30%
- C20 APD95 (Canis familiaris [12]): 0.4 µM
- LV dp/dt (Canis familiaris [13]): -38%
- Response (Canis familiaris [14]): -74%
- TPR (Canis familiaris [15]): 3%
- IC50 [16]: 47 µM
- No. effective (Canis familiaris [17]): 6
- No. effective (Canis familiaris [18]): 0
- Delta F (Mustela putorius furo [19]): 53%

SMILES: CS(=O)(=O)Nc1ccc(OC[C@@H](O)CNCCOc2ccc(-n3ccnc3)cc2)cc1.Cl
- minimal effective dose (Canis familiaris [1]): ~0.4 mg/kg
- HR (Canis familiaris [2]): -48%
- half-life [20]: 180 min
- Delta F (Mustela putorius furo [21]): 75%
- Coronary flow (Canis familiaris [4]): -41%
- MAP (Canis familiaris [5]): -30%
- No. effective (Canis familiaris [6]): 7
- No. effective (Canis familiaris [22]): 2
- CO (Canis familiaris [7]): -32%
- Response (Canis familiaris [9]): -64%
- Response (Canis familiaris [10]): -25%
- inhibition [23]: 19%
- Response (Canis familiaris [11]): 10%
- C20 APD95 (Canis familiaris [12]): 0.8 µM
- LV dP/dt (Canis familiaris [13]): -28%
- Response (Canis familiaris [14]): -45%
- TPR (Canis familiaris [15]): 6%
- IC50 [16]: 100 µM
- No. effective (Canis familiaris [24]): 4

SMILES: CCN(CC)CC(O)COc1ccc(NS(C)(=O)=O)cc1 (stereo not given)
- C20 APD95 (Canis familiaris [12]): 4.8 µM

SMILES: CC(C)NCC(O)c1ccc(NS(C)(=O)=O)cc1 (racemic) [SOTALOL]
- minimal effective dose (Canis familiaris [1]): ~2 mg/kg
- HR (Canis familiaris [2]): -51%
- Coronary flow (Canis familiaris [4]): -51%
- MAP (Canis familiaris [5]): -42%
- CO (Canis familiaris [7]): -61%
- Response (Canis familiaris [10]): -42%
- Response (Canis familiaris [11]): -72%
- C20 APD95 (Canis familiaris [12]): 18 µM
- LV dP/dt (Canis familiaris [13]): -52%
- No. effective (Canis familiaris [25]): 6
- Response (Canis familiaris [14]): -79%
- TPR (Canis familiaris [15]): 78%
- No. effective (Canis familiaris [26]): 7
- No. effective (Canis familiaris [24]): 4

SMILES: Cc1nccn1-c1ccc(OCCNCC(O)COc2ccc(N(C)S(C)(=O)=O)cc2)cc1 (stereo not given)
- Delta F (Mustela putorius furo [21]): -16%
- C20 APD95 (Canis familiaris [12]): >30 µM
- IC50 [16]: > 100 µM

SMILES: CN(c1ccc(OCC(O)CNCCOc2ccc(-n3ccnc3)cc2)cc1)S(C)(=O)=O.Cl.Cl (stereo not given)
- Delta F (Mustela putorius furo [21]): -15%
- C20 APD95 (Canis familiaris [12]): 1.4 µM
- IC50 [16]: > 100 µM

SMILES: Cc1nccn1-c1ccc(OCCNCC(O)COc2ccc(NS(C)(=O)=O)cc2)cc1.O=P(O)(O)O (stereo not given)
- Delta F (Mustela putorius furo [21]): 9%
- C20 APD95 (Canis familiaris [12]): 7.3 µM
- IC50 [16]: 57 µM

SMILES: CC(C)(COc1ccc(-n2ccnc2)cc1)NCC(O)COc1ccc(NS(C)(=O)=O)cc1.Cl.Cl (stereo not given)
- Delta F (Mustela putorius furo [21]): 69%
- C20 APD95 (Canis familiaris [12]): 0.5 µM
- IC50 [16]: 23 µM

SMILES: CCN(CC)CCOc1ccc(-n2ccnc2)cc1
- C20 APD95 (Canis familiaris [12]): 3.4 µM

SMILES: CS(=O)(=O)Nc1ccc(OC[C@H](O)CNCCOc2ccc(-n3ccnc3)cc2)cc1.Cl
- Response (Canis familiaris [9]): 41%
- Response (Canis familiaris [10]): 62%
- No. effective (Canis familiaris [27]): 1
- Response (Canis familiaris [11]): 40%
- C20 APD95 (Canis familiaris [12]): 0.8 µM
- Response (Canis familiaris [14]): -6%
- IC50 [16]: > 100 µM
- No. effective (Canis familiaris [24]): 1
- Delta F (Mustela putorius furo [19]): 27%
